Screening results from PubChem BioAssay.
Compounds with a hit are over-represented: about 3.8% of the library has one in this group of screens.
KCNQ1 pot = potentiators or activators of human KCNQ1 potassium channel. CHO-K1 KCNQ1, thallium flux FluxOR fluorescence; hits give high values. AID 2648. B-score at 10 µM. P51787. hit rate 0.35% among 310,000;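 active means fluorescence ratio B-score, a plate-corrected score, at least three library SD, with initial intensity B-score within 5 SD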
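Assay system: CHO-K1 cells stably expressing KCNQ1. Medium: assay buffer for compound exposure, DMSO matched across wells. Timing: 37 °C overnight plating, 90-min dark dye load, 20-min compound pretreatment. Signal: kinetic FluxOR fluorescence, 10 s baseline plus 110 s post-stimulus.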
Kir21 block = Kir2.1 (mouse) channel inhibition; HEK293-Kir2.1, FluxOR thallium flux fluorescence; hits give low values; B-score at 10 µM; hit rate 0.85% among 310,000; AID 1672;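 active means fluorescence ratio B-score at or below minus 3 SD of library scores, with starting-brightness B-score within 2 SD, cut at about -4.2 in these data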;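 further: channel flux triggered by added potassium and thallium sulfate stimulus; B-score of peak minus minimum fluorescence over baseline after thallium stimulus; more negative B-score means stronger Kir2.1 block with less thallium influx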
KCNQ1 block = inhibitors of human KCNQ1 potassium channel | P51787 | CHO-K1 KCNQ1, FluxOR thallium flux fluorescence; hits give high values | hit rate 1.3% among 310,000 | AID 2642 | B-score at 10 µM;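 active means compounds whose thallium flux B-score, printed positive for inhibition, exceeds three library SD while starting fluorescence stays within three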;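 further: channel opened by potassium depolarization with thallium stimulus after 20 min compound exposure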
KCNK9 block = blocks the human KCNK9 two-pore domain potassium channel; B-score at 10 µM; Q9NPC2; HEK293 KCNK9, FluxOR thallium flux fluorescence; hits give low values; AID 488922; hit rate 1.2% among 310,000;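 active means ratio B-score over 3 SD below the library mean, with starting fluorescence within 5 SD of its mean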;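 further: negative B-score means less thallium flux so channel inhibition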
KCNK3 inh = human KCNK3 channel inhibition, primary screen. O14649. CHO-KCNK3 thallium flux, FluxOR fluorescence; hits give low values. hit rate 0.84% among 340,000. B-score at 10 µM;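 active means B-score under library mean minus 4 SD, starting fluorescence ratio at most library mean plus 5 SD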;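 further: more negative B-score means stronger inhibition of thallium flux through KCNK3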
hERG protect = compounds protecting human hERG from proarrhythmic drug block; Q12809; CHO-hERG, FluxOR thallium flux, dofetilide IC70 present; activation (rescue from dofetilide block), less the hit threshold, % at 10 µM; hit rate 0.51% among 310,000;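 active means activation above the mean of controls blocked by dofetilide plus 5 SD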;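 further: thallium influx through hERG after potassium depolarization seen as dye fluorescence rise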
KCNQ1 block val = reconfirmed blocker of the human KCNQ1 potassium channel. shares compounds with KCNQ1 block. KCNQ1 cell line, FluxOR thallium flux fluorescence. inhibition, % at 10 µM. hit rate 93% among 1,600. AID 588353;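 active means primary screen active, with duplicate mean exceeding buffer control mean plus 3 SD of buffer wells, cut at about 28% in these data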
CHO KCNQ1 ctr = counter-screen for KCNQ1 inhibitors: effect in parental CHO cells. hit rate 21% among 1,600. parental CHO-K1, FluxOR thallium flux fluorescence ratio; hits give low values; zero means no signal rise above baseline. fluorescence ratio (Tl flux) at 10 µM. AID 588366. shares compounds with KCNQ1 block;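 active means mean of duplicate thallium-flux fluorescence ratios in parental host cells more than 5 SD below the buffer control mean, cut at about 0.38 in these data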;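 further: ratio is peak minus minimum fluorescence divided by baseline fluorescence; actives read low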
KCNQ1 ephys val = confirmation of human KCNQ1 potassium channel inhibitors by electrophysiology; hit rate 20% among 490; shares compounds with KCNQ1 block; KCNQ1-CHO cells, automated patch clamp current; calls only at 10 µM;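 active means KCNQ1 current drop exceeding 3 SD of negative control wells, seen in both duplicate runs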;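 further: steady state current during a 2 s step from -80 to +40 mV; negative values mean current inhibition and positive values mean potentiation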
KCNQ2 inh = KCNQ1 inhibitor that also blocks rat KCNQ2 channel; AID 651746; shares compounds with KCNQ1 block; inhibition, % at 10 µM; KCNQ2 cells, FluxOR thallium flux fluorescence; hit rate 71% among 1,600;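 active means mean percent inhibition of the KCNQ2 thallium signal more than 5 SD above the buffer-only control wells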;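 further: KCNQ2 expressed in CHO cells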
Target sequence (O88943 whole entry, looked up): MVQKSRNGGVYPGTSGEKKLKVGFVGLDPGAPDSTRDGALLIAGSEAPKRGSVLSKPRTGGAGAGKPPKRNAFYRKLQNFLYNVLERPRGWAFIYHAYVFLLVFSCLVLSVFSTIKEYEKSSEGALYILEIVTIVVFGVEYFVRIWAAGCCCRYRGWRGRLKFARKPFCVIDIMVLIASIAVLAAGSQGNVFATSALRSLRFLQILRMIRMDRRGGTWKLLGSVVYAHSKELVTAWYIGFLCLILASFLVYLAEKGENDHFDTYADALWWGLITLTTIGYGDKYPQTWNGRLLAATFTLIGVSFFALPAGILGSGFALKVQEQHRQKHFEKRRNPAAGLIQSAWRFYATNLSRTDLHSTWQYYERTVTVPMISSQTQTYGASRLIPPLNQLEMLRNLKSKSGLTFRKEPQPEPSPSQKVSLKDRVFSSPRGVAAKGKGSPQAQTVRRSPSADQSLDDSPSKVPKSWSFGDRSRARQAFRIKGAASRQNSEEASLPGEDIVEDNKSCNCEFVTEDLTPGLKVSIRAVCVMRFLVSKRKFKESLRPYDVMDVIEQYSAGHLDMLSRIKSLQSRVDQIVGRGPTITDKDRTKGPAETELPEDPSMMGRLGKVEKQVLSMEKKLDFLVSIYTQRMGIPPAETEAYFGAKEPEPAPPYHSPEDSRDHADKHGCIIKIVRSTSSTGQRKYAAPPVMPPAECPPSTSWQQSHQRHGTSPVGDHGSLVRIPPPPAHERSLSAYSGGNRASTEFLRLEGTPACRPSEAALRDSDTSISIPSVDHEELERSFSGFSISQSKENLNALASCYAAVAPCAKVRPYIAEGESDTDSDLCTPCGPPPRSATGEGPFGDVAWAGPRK
KCNQ1-KCNE1 inh = human KCNQ1/KCNE1 inhibition in KCNQ1 specificity screen | shares compounds with KCNQ1 block | KCNQ1/KCNE1 cells, FluxOR thallium flux fluorescence | inhibition, % at 10 µM | hit rate 77% among 1,600;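 active means mean percent inhibition of duplicate wells above the buffer-only control mean plus 3 SD of those controls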
Hits are given with their value; n = inactive; x = no result given; + = active, no number.

SMILES	KCNQ1 pot	Kir21 block	KCNQ1 block	KCNK9 block	KCNK3 inh	hERG protect	KCNQ1 block val	CHO KCNQ1 ctr	KCNQ2 inh	KCNQ1-KCNE1 inh	others
Cc1cccc(N2CCN(C(=O)COc3ccc4ccc(=O)oc4c3)CC2)c1C	n	n	n	n	n	n	x	x	x	x
CC(C)(C)NC(=O)COC(=O)c1ccccc1Nc1ccc(SC(F)F)cc1	n	n	6	n	n	n	119	0.37	109%	158%
CCOC(=O)c1c(NC(=O)C(C)Sc2cccc[n+]2[O-])sc2c1CCN(Cc1ccccc1)C2 (stereo not drawn)	x	x	x	x	n	x	x	x	x	x
COc1ccc(-c2nn(-c3ccccc3)cc2C(=O)Nc2ccc(C(=O)O)cc2)cc1	n	n	n	n	n	n	x	x	x	x
c1ccc2c(N3CCCCC3)nc(N3CCCC3)nc2c1	n	n	9	n	n	n	36	n	n	n
COc1ccc(-c2csc(NC(=O)c3ccccc3NS(=O)(=O)c3ccc(F)c(F)c3)n2)cc1	n	n	6	-6.8	n	n	64	n	n	92%
CN(c1cccc(NC(=O)Nc2cccc(Cl)c2)c1)S(C)(=O)=O	n	n	16	n	n	n	93	n	123%	82%
O=S(=O)(NCc1ccccc1)c1ccc(Br)s1	n	n	n	n	n	n	x	x	x	x
N#Cc1ccccc1NC(=O)C1SC(=Nc2ccccc2)C(C(=O)Nc2ccc(Cl)cc2)=C1N (stereo not drawn)	n	n	10	n	n	n	112.5	n	97.3%	82.0%	KCNQ1 ephys val=n
S=C(NCc1ccc(Cl)cc1Cl)NC1CCCCC1	n	n	7	n	n	n	152	n	65%	n	KCNQ1 ephys val=+
CN(C)CCN(C(=O)c1ccc2c(c1)CCCC2)c1nc2cc3c(cc2s1)OCCO3	n	n	11	n	n	n	105.5	0.352	125.0%	121.0%
CCCCCNCc1ccc(Br)cc1	n	n	n	n	n	n	x	x	x	x
COc1cc(OC)c(C(=O)OCC(=O)NCCc2ccccc2)cc1OC	n	n	n	n	n	n	x	x	x	x
Cc1sc(NC(=O)c2sc3nc4c(C)cccc4cc3c2N)c(C#N)c1C	n	n	9	n	n	n	54.0	n	n	87.0%
O=S(=O)(/N=C(/Nc1ccc(F)c(F)c1F)c1ccccc1)c1ccccc1	n	n	n	n	n	n	x	x	x	x
CCOC(=O)c1c(NC(=O)CSc2nnc3ccccn23)sc2c1CCC2	n	n	n	n	n	n	x	x	x	x
CC(C)NC(=O)c1onc(CSc2ccc(C(C)C)cc2)c1C(=O)O	n	n	10	n	n	n	88	n	73%	42%
O=[N+]([O-])c1cc(Cl)ccc1N1CCCC1	n	n	n	n	n	n	x	x	x	x
O=C(Nc1nc(-c2ccccc2)cs1)C1CCCCN1S(=O)(=O)c1ccc(Cl)cc1 (stereo not drawn)	n	n	10	n	n	n	90	n	93%	131%	KCNQ1 ephys val=n
Cc1ccc(CS(=O)Cc2ccc(C(=O)NCC(C)c3ccccc3)o2)cc1 (stereo not drawn)	n	n	n	n	n	n	x	x	x	x
O=C(O)CC(=O)Nc1cc(Cl)ccc1O	n	n	n	n	n	n	x	x	x	x
COc1cc(OC)cc(C(=O)N[C@H](C(=O)OCc2cc(=O)oc3cc(C)ccc23)C(C)C)c1	n	n	n	n	n	n	x	x	x	x
Cc1ccc(-c2nc3c(c(=O)c4ccccc4n3C)c(=O)n2-c2ccc(F)cc2)cc1	n	n	n	n	n	n	x	x	x	x
